The text below walks through data of BindingDB's records for doi:10.1016/j.bmc.2019.02.023 (Wesleyan University, 2019).

The structures appear in SMILES notation.

Sequence of Beta-lactamase (P05364 whole entry): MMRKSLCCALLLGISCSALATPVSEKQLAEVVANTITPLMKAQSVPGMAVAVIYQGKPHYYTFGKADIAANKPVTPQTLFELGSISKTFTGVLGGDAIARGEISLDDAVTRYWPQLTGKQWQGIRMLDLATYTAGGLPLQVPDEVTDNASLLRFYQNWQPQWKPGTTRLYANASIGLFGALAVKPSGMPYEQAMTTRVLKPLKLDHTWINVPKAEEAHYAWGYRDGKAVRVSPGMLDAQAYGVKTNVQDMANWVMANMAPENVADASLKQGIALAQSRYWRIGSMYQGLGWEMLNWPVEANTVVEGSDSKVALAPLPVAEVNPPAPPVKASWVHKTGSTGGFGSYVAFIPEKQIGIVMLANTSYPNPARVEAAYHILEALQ

The target in the experiment is Beta-lactamase (Enterobacter cloacae, UniProt P05364). Put plainly: Irreversible inhibition of Enterobacter cloacae P99 beta-lactamase using cephalothin as substrate by spectrophotometric analysis. As to conditions: read-out: kon (M-1-s-1). In a few lines:
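P99 class C β-lactamase (stock concentration by A280, ε 7.1 x 10⁴ M⁻¹cm⁻¹) incubated with inhibitor in 20 mM MOPS pH 7.5, 0.1% BSA, 25 °C. Aliquots diluted 1:50 into 300 μM cephalothin; initial rates followed at 270 nm over time. Titration: 150 nM enzyme with 0–2.0 μM inhibitor to end-point. Time-course and titration data fitted jointly to Scheme 2, k2 fixed at 100 s⁻¹, giving k1, k2/k3 and k_i.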
Usually kon stands for the rate constant with which the complex forms. As to `O=C(NOC(=O)Oc1ccccc1)OCc1ccccc1`, the kon is 2000 M⁻¹ s⁻¹.

For the compound `O=C(O)CCCCOC(=O)NOC(=O)Oc1ccccc1`, the kon is 8500 M⁻¹ s⁻¹.

In the case of `CCCCOC(=O)NOC(=O)Oc1ccccc1`, the kon was 1100 M⁻¹ s⁻¹.

Take `N[C@H](CCCOC(=O)NOC(=O)Oc1ccccc1)C(=O)O`: the on-rate (kon) turned out to be 16000 M⁻¹ s⁻¹.

Regarding `O=C(NOC(=O)Oc1ccccc1)OCCc1ccccc1`, the kon worked out at 1400 M⁻¹ s⁻¹.
